Legend:
Format in all cases: functional, cell-based
Settings in all cases: dog, mdck-ii
[1] = molecular target: T1, Multidrug resistance-associated protein 1 (Homo sapiens, UniProt P33527); assay: TP_TRANSPORTER: inhibition of EGCG in MRP1-expressing MDCKII cells
In short: (§1)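 MDCKII cells stably expressing human MRP1 or MRP2, grown to confluence, were preincubated for 2 h in serum-free HBSS. They were then exposed to [3H]EGCG (10 µM, 0.25 µCi/ml) in HBSS with 100 µM ascorbic acid, plus an efflux inhibitor or DMSO vehicle, for 1 h at 37 °C. Inhibitors were 10 µM indomethacin, 1 mM probenecid or 50 µM MK-571. Cells were washed in ice-cold PBS and lysed in 0.2 N NaOH. Cell-associated radioactivity was counted by scintillation and expressed as a ratio to the no-inhibitor control (mean ± SD, n = 4).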

[2] = molecular target: T2, ATP-binding cassette sub-family C member 2 (Homo sapiens, UniProt Q92887); assay: TP_TRANSPORTER: inhibition of EGCG in MRP2-expressing MDCKII cells; in short: as §1
[3] = molecular target: T2, ATP-binding cassette sub-family C member 2; assay: TP_TRANSPORTER: uptake in MRP2-expressing MDCKII cells; in short: as §1
[4] = molecular target: T1, Multidrug resistance-associated protein 1; assay: TP_TRANSPORTER: uptake in MRP1-expressing MDCKII cells; in short: as §1

T2 sequence (Q92887 whole entry): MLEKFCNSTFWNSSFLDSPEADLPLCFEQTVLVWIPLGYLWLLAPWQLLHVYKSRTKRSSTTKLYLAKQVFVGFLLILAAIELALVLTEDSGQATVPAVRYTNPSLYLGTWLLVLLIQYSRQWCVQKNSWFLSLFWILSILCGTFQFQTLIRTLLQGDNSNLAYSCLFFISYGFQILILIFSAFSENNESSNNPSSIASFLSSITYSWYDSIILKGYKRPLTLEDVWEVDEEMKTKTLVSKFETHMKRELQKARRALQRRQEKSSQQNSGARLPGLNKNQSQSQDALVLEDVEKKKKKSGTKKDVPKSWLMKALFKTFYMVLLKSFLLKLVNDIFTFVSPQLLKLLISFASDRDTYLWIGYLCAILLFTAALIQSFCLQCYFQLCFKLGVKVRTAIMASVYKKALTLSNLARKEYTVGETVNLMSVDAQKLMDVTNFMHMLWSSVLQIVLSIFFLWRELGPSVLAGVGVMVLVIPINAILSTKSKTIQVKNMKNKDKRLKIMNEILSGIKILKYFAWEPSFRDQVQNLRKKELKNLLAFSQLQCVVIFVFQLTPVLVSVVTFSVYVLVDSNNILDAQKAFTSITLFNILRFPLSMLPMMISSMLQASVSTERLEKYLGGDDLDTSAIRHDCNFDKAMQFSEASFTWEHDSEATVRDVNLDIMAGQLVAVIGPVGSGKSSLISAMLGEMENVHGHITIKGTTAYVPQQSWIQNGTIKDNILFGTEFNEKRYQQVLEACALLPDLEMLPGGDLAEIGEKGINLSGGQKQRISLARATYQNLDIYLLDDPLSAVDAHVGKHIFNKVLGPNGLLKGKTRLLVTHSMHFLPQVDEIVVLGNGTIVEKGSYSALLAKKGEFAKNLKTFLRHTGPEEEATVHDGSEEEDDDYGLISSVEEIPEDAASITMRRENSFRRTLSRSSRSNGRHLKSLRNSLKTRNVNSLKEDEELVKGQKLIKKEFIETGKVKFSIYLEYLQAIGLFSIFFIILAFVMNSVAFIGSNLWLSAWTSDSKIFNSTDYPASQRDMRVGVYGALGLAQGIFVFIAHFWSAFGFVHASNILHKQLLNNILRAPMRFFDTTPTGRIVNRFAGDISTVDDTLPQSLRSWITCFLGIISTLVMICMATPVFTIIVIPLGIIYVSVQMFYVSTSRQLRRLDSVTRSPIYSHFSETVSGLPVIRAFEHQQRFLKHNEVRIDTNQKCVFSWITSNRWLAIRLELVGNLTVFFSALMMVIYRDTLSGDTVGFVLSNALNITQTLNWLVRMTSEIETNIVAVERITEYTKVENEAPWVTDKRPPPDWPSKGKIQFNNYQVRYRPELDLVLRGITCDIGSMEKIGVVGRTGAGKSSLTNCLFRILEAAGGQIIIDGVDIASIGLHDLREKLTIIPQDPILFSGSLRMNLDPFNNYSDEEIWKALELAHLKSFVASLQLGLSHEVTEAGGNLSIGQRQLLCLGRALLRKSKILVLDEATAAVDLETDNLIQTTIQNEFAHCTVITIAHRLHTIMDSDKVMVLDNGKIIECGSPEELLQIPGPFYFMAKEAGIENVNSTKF
T1 sequence (P33527 whole entry): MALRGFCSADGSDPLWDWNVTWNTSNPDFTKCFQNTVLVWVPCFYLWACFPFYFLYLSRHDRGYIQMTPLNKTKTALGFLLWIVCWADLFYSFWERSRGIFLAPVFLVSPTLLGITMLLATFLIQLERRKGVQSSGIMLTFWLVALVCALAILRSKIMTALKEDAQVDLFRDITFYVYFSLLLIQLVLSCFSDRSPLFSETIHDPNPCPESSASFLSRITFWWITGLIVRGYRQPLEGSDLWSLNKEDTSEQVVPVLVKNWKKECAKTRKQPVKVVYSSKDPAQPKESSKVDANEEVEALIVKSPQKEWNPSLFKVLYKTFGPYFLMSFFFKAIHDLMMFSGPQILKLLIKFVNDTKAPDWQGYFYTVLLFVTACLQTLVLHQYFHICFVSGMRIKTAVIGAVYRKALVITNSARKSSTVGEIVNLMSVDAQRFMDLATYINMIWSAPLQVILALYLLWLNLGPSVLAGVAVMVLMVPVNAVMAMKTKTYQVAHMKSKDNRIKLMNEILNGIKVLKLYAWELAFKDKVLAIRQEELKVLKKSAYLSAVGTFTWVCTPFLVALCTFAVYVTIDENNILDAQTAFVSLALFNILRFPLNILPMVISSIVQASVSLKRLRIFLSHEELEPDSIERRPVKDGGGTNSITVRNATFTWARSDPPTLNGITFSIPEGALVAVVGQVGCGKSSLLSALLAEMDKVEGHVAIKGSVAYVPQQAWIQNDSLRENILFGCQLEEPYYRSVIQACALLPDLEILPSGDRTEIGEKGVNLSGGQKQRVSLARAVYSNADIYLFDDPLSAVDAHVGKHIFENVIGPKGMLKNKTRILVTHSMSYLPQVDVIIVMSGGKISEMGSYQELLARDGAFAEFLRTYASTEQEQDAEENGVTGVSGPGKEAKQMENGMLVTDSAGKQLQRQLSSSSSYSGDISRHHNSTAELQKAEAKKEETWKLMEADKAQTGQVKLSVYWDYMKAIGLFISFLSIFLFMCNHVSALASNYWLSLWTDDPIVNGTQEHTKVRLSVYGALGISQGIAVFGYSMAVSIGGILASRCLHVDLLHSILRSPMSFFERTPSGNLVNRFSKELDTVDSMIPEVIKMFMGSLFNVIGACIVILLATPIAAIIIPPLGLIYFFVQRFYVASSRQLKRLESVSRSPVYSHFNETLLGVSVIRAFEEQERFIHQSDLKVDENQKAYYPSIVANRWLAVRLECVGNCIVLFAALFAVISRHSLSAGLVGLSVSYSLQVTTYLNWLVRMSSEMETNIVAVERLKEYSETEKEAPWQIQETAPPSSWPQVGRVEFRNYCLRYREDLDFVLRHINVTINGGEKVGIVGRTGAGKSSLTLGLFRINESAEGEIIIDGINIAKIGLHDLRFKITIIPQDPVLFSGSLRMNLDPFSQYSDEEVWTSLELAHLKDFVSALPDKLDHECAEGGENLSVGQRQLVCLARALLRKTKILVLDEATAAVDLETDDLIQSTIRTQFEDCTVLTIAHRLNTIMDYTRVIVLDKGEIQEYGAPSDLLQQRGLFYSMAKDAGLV

Activity [1]	Compound	also measured
inhibitor []	COc1cc(/C=C/C(=O)CC(=O)/C=C/c2ccc(O)c(OC)c2)ccc1O [CURCUMIN]	–
inhibitor []	O=c1c(-c2ccc(O)cc2)coc2cc(O)ccc12 [DAIDZEIN]	–
inhibitor []	CCCN(CCC)S(=O)(=O)c1ccc(C(=O)O)cc1 [PROBENECID]	Activity [2]: inhibitor []
–	COc1c(O)cc(C(=O)O[C@@H]2Cc3c(O)cc(O)cc3O[C@@H]2c2cc(O)c(OC)c(O)c2)cc1O	Activity [3]: substrate []; Activity [4]: substrate []
inhibitor []	COc1ccc(-c2coc3cc(O)cc(O)c3c2=O)cc1 [BIOCHANIN]	–
inhibitor []	COc1ccc2c(c1)c(CC(=O)O)c(C)n2C(=O)c1ccc(Cl)cc1 [INDOMETHACIN]	–
inhibitor []	COc1cc(CCC(=O)CC(=O)CCc2ccc(O)c(OC)c2)ccc1O [TETRAHYDROCURCUMIN]	–
inhibitor []	O=c1c(-c2ccc(O)cc2)coc2cc(O)cc(O)c12 [GENISTEIN]	–
inhibitor []	COc1ccc(-c2coc3cc(O)ccc3c2=O)cc1 [FORMONONETIN]	–
–	CN(C)C(=O)CCSC(SCCC(=O)O)c1cccc(/C=C/c2ccc3ccc(Cl)cc3n2)c1 (stereo not given) [MK-571]	Activity [2]: inhibitor []
–	CC[C@]1(O)C[C@H]2CN(CCc3c([nH]c4ccccc34)[C@@](C(=O)OC)(c3cc4c(cc3OC)N(C=O)[C@H]3[C@@](O)(C(=O)OC)[C@H](OC(C)=O)[C@]5(CC)C=CCN6CC[C@]43[C@@H]65)C2)C1 [VINCRISTINE]	Activity [2]: inhibitor []
–	COc1c(O)cc(C(=O)O[C@@H]2Cc3c(O)cc(O)cc3O[C@@H]2c2cc(O)c(O)c(O)c2)cc1O	Activity [3]: substrate []; Activity [4]: substrate []
